pIC50: −log10 of the molar value. Calls of active or inactive are those of the source. No cut-off for these calls is given here.
Experiments:
[1] = biological target: T1, Aurora kinase A (Homo sapiens, UniProt O14965); test: Inhibition of His-tagged human Aurora A kinase ([…] residues) expressed in Escherichia coli BL21 (DE3) Rosetta cells using biotinylated STK2 substrate incubated for 30 mins by HTRF assay
T1 sequence (O14965 whole entry): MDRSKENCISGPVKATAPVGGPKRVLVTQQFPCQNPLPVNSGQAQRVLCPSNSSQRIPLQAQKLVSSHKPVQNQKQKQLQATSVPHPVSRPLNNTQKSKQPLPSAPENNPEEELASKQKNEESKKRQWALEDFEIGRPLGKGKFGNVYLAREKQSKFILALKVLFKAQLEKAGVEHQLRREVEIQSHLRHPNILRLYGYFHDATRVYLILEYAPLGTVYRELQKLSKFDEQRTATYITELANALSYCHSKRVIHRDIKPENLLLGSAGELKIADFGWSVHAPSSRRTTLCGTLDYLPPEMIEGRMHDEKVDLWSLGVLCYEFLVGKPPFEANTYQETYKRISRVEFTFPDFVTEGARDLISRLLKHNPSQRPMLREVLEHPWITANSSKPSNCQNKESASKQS

[2] = biological target: Aurora kinase B/Inner centromere protein (Homo sapiens, UniProt Q96GD4); test: Inhibition of Aurora-B/INCENP (unknown origin) using biotinylated STK2 substrate incubated for 30 mins by HTRF assay; format: protein-complex assay
Procedure, shortened: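 Biochemical kinase inhibition was read by HTRF with 20 µM ATP. Aurora B was assayed as its complex with the activator INCENP. For Aurora A, IC50 curves were recorded at different TPX2 concentrations.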

[3] = species: Homo sapiens; test: Selectivity index, ratio of IC50 for Aurora-B/INCENP (unknown origin) to IC50 for His-tagged human Aurora A kinase ([…] residues) expressed in Escherichia coli BL21 (DE3) Rosetta cells
[4] = biological target: T1, Aurora kinase A; test: Inhibition of Aurora A kinase autophosphorylation at Thr288 in human HeLa Kyoto cells incubated for 20 hrs; format: cell-based
[5] = system: HeLa Kyoto; test: Increase in mitotic index in human HeLa Kyoto cells incubated for 20 hrs; format: functional, cell-based
Procedure, shortened: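 HeLa Kyoto cells were incubated overnight with compound, and the fraction of mitotic cells was scored. The experiment was repeated twice; mean ± SD.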

[6] = biological target: T2, Aurora kinase B (Homo sapiens, UniProt Q96GD4); settings: HeLa Kyoto, 2.5 uM
[7] = biological target: T2, Aurora kinase B; settings: HeLa Kyoto, 2.5 uM; remark: listed apart in the source

Aurora kinase B/Inner centromere protein, sequence (Q96GD4 whole entry): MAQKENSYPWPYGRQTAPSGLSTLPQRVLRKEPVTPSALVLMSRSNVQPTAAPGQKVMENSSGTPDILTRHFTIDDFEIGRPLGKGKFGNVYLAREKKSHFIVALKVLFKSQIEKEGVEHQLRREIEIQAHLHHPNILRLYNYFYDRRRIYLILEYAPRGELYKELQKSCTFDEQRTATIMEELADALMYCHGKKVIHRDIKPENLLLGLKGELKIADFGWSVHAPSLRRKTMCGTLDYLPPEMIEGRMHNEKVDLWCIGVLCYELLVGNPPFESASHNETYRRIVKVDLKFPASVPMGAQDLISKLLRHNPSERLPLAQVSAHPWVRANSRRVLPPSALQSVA
Aurora kinase B/Inner centromere protein, sequence (Q9NQS7 whole entry, further chain): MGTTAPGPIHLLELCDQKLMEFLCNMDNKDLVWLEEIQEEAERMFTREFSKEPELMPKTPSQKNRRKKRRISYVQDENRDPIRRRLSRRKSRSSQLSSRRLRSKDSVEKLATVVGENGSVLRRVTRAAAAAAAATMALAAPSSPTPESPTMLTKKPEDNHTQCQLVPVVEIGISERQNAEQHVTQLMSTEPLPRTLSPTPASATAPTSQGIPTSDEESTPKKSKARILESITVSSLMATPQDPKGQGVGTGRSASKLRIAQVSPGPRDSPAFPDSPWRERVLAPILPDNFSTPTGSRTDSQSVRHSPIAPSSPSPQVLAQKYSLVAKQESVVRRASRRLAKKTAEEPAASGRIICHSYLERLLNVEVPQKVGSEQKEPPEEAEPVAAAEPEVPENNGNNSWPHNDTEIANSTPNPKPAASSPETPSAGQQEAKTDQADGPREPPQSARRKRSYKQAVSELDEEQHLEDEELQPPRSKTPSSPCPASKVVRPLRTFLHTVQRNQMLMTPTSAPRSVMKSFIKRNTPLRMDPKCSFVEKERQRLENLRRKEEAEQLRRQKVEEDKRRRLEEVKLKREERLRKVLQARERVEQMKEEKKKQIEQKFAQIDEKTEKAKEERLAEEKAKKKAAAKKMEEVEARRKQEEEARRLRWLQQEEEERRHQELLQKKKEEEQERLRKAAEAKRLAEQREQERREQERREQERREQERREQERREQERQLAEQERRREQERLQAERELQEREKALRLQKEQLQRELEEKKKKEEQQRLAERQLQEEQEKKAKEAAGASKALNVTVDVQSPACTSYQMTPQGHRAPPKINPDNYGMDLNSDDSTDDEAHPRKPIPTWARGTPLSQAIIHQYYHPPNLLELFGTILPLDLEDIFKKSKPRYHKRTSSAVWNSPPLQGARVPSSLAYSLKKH
T2 sequence (Q96GD4 whole entry): as the sequence (Q96GD4 whole entry) above

| Structure (SMILES) | pIC50 [1] | other results |
| --- | --- | --- |
| Cc1ccc2[nH]c(-n3c(=O)[nH]c4ccccc43)nc2c1 | 5.11 |  |
| O=c1[nH]c2cc(Cl)ccc2n1-c1nc2ccccc2[nH]1 | < 3.70 |  |
| CCc1ccc(/N=C2/SC3(CC3c3ccnc(N)c3)C(=O)N2C)cc1 (racemic) | < 3.70 |  |
| O=c1[nH]c2ccc(Cl)cc2n1-c1nc2ccccc2[nH]1 | 4.64 |  |
| O=c1[nH]c2ccc(O)cc2n1-c1nc2ccccc2[nH]1 | 4.92 |  |
| CCc1ccc(/N=C2\SC3(CC3c3ccnc(N)c3)C(=O)N2C)cc1 (racemic) | 4.12 |  |
| O=c1[nH]c2ccccc2n1-c1nc2cc(C(F)(F)F)ccc2[nH]1 | < 4.15 |  |
| CN1C(=O)/C(=C/c2ccncc2)S/C1=N\c1ccccc1 | 5.05 |  |
| O=c1[nH]c2c(O)cccc2n1-c1nc2ccccc2[nH]1 | 4.68 |  |
| CNC(=O)c1ccc2[nH]c(=O)n(-c3nc4ccccc4[nH]3)c2c1 | 4.96 |  |
| O=C(O)c1ccc2c(c1)[nH]c(=O)n2-c1nc2ccccc2[nH]1 | 5.46 |  |
| Cc1cccc2[nH]c(-n3c(=O)[nH]c4ccccc43)nc12 | 4.85 |  |
| COc1cc(Nc2ncc3c(n2)-c2ccc(Cl)cc2C(c2c(F)cccc2OC)=NC3)ccc1C(=O)O |  | Activity [5]: Dose-dependent effect |
| O=c1[nH]c2cccc(O)c2n1-c1nc2ccccc2[nH]1 | 4.82 |  |
| CCc1ccc(/N=C2\S/C(=C\c3ccncc3)C(=O)N2CC2CCCCC2)cc1 | < 3.70 |  |
| CNC(=O)c1ccc2c(c1)[nH]c(=O)n2-c1nc2ccccc2[nH]1 | < 4.30 |  |
| O=c1[nH]c2ccccc2n1-c1nc2ccccc2[nH]1 | 5.15 to 5.19 |  |
| O=c1[nH]c2ccccc2n1-c1nc2cc(Br)ccc2[nH]1 | 5.05 |  |
| COc1cc2c(Nc3ccc(NC(=O)c4ccccc4)cc3)ncnc2cc1OCCCN1CCOCC1 |  | inhibition [6]: Active; inhibition [7]: Active |
| O=C(O)c1ccc2[nH]c(=O)n(-c3nc4ccccc4[nH]3)c2c1 | 5.46 |  |
| CCCCc1ccc(/N=C2\S/C(=C\c3ccncc3)C(=O)N2C)cc1 | 5.48 |  |
| CCc1ccccc1/N=C1\S/C(=C\c2ccncc2)C(=O)N1C | 4.28 |  |
| CCc1cccc(/N=C2\S/C(=C\c3ccncc3)C(=O)N2C)c1 | 5.31 |  |

Now from value to molecule, other results behind:

| pIC50 [1] | Structure (SMILES) | other results |
| --- | --- | --- |
| 8.21 | CCc1ccc(/N=C2\S/C(=C\c3ccnc(NC(=O)CCCC(=O)O)c3)C(=O)N2C)cc1 | pIC50 [2]: 5.85; Ratio IC50 [3]: 230 |
| 6.22 | CCc1ccc(/N=C2\S/C(=C\c3ccnc(Nc4ccccc4)c3)C(=O)N2C)cc1 |  |
| 6.41 | CCc1ccc(/N=C2\S/C(=C\c3ccncc3)C(=O)N2C)cc1 |  |
| 6.72 | CCc1ccc(/N=C2\S/C(=C\c3ccnc(N)c3)C(=O)N2C)cc1 | pIC50 [2]: 4.64; Ratio IC50 [3]: 121 |
| 7.62 | CCc1ccc(/N=C2\SC(Cc3ccnc(Nc4ccc(C(=O)O)cn4)c3)C(=O)N2C)cc1 (racemic) | pIC50 [4]: 7.62 |
| 8.40 | CCc1ccc(/N=C2\S/C(=C\c3ccnc(NC(=O)CCC(=O)O)c3)C(=O)N2C)cc1 | pIC50 [2]: 5.77; Ratio IC50 [3]: 415 |
| 8.21 | CCc1ccc(/N=C2\S/C(=C\c3ccnc(Nc4ccc(C(=O)O)cc4)c3)C(=O)N2C)cc1 | pIC50 [2]: 5.81; Ratio IC50 [3]: 250 |
| 6.37 | CCc1ccc(/N=C2/NC(=O)/C(=C/c3ccncc3)S2)cc1 |  |
| 8.22 | CCc1ccc(/N=C2\S/C(=C\c3ccnc(NC(=O)CC(=O)O)c3)C(=O)N2C)cc1 | pIC50 [2]: 5.57; Ratio IC50 [3]: 450 |
| 6.43 | CN1C(=O)/C(=C/c2ccncc2)S/C1=N\c1ccc(C(F)(F)F)cc1 |  |
| 6.52 | CN1C(=O)/C(=C/c2ccncc2)S/C1=N\c1ccc(Br)cc1 |  |
| 6.11 | CC(C)c1ccc(/N=C2\S/C(=C\c3ccncc3)C(=O)N2C)cc1 |  |
| 6.66 | CCc1ccc(/N=C2\S/C(=C\c3ccnc(Nc4ccccn4)c3)C(=O)N2C)cc1 |  |
| 7.60 | CCc1ccc(/N=C2\S/C(=C\c3ccnc(Nc4ccc(-c5nnn[nH]5)cc4)c3)C(=O)N2C)cc1 | pIC50 [2]: 6.08; Ratio IC50 [3]: 33 |
| 6.89 | CCc1ccc(/N=C2\S/C(=C\c3ccnc(Nc4ccc(CO)cc4)c3)C(=O)N2C)cc1 | pIC50 [2]: 5.59; Ratio IC50 [3]: 20 |
| 5.72 | CCCc1ccc(/N=C2\S/C(=C\c3ccncc3)C(=O)N2C)cc1 |  |
| 5.89 | CCc1ccc(/N=C2\SC(Cc3ccnc(N)c3)C(=O)N2C)cc1 (racemic) |  |
| 5.70 | Cc1ccc(/N=C2\S/C(=C\c3ccncc3)C(=O)N2C)cc1C |  |
| 6.32 | CCc1ccc(/N=C2\S/C(=C\c3ccncc3)C(=O)N2CCOC)cc1 |  |
| 5.80 | CN1C(=O)/C(=C/c2ccncc2)S/C1=N\c1ccc(C(C)(C)C)cc1 |  |
| 6.72 | CCc1ccc(/N=C2\S/C(=C\c3ccnc(NC(=O)CCN)c3)C(=O)N2C)cc1 | pIC50 [2]: 5.00; Ratio IC50 [3]: 53 |
| 6.42 | CCc1ccc(/N=C2\S/C(=C\c3ccncc3)C(=O)N2CC)cc1 |  |
